Values after ≈ are worked out from the molar mass of the structure shown.
Tests used:
Assay type in all cases: functional
Enterococcus faecalis [1] = assay: Antimicrobial activity against Enterococcus faecalis UFPEDA 138 at 300 ug/disk after 24 hrs by disk diffusion method; conditions: UFPEDA 138, 24 h, read-out: IZ
Summary of the method: (§1)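 Preliminary screen by disk diffusion. Paper disks (6 mm) holding 300 µg of compound were placed on agar plates inoculated with a standardized microbial suspension. DMSO-only disks served as negative controls. A mean inhibition zone below 7 mm was scored as no sensitivity. Values are means, n = 3.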

Bacillus subtilis [2] = assay: Antimicrobial activity against Bacillus subtilis UFPEDA 16 after 20 hrs by twofold serial dilution technique; conditions: UFPEDA 16, 20 h
Summary of the method: (§2)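 MIC was determined by twofold serial dilution. Bacteria were tested in plates at 10⁵ CFU/plate and read after 20 h. C. albicans was tested in tubes at 10³ CFU/tube and read after 48 h. All incubations were at 35 °C. Medium plus DMSO served as the negative control.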

NCI-H292 [3] = assay: Cytotoxicity against human NCI-H292 cells at 2.5 ug/mL after 72 hrs by MTT assay; conditions: NCI-H292, 72 h, read-out: GI
Summary of the method: (§3)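 MTT antiproliferative assay. Cells were diluted to 10⁵ cells/mL in 96-well plates and preincubated for 24 h at 37 °C in humid 5% CO₂. Compounds or vincristine (reference) were then added. Formazan was dissolved and OD read at 540 nm, compared with medium-only control cells. Run in triplicate.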

Staphylococcus aureus [4] = assay: Antimicrobial activity against multidrug-resistant Staphylococcus aureus H.C. 20981 isolate after 20 hrs by twofold serial dilution technique; conditions: H.C. 20981, 20 h
Summary of the method: (§4)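 Twofold serial dilution MIC in agar plates against Gram-positive strains and multidrug-resistant clinical isolates. Inoculum applied was 10⁵ CFU/plate. Plates with culture medium plus DMSO served as negative control. MIC was read after incubation at 35 °C for 20 h.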

Enterococcus faecalis [5] = assay: Antimicrobial activity against multidrug-resistant Enterococcus faecalis H.C. 24708 isolate after 20 hrs by twofold serial dilution technique; conditions: H.C. 24708, 20 h; summary of the method: as §4
HEp-2 [6] = assay: Cytotoxicity against human Hep2 cells at 1.25 ug/mL after 72 hrs by MTT assay; conditions: HEp-2, 72 h, read-out: GI; summary of the method: as §3
HEp-2 [7] = assay: Cytotoxicity against human Hep2 cells at 2.5 ug/mL after 72 hrs by MTT assay; conditions: HEp-2, 72 h, read-out: GI; summary of the method: as §3
Staphylococcus aureus [8] = assay: Antimicrobial activity against multidrug-resistant Staphylococcus aureus H.C. 21141 isolate after 20 hrs by twofold serial dilution technique; conditions: H.C. 21141, 20 h; summary of the method: as §4
Staphylococcus [9] = assay: Antimicrobial activity against coagulase-negative Staphylococcus H.A.M. 338 isolate after 20 hrs by twofold serial dilution technique; conditions: H.A.M. 338, 20 h; summary of the method: as §2
Candida albicans [10] = assay: Antimicrobial activity against Candida albicans UFPEDA 1007 at 300 ug/disk after 48 hrs by disk diffusion method; conditions: UFPEDA 1007, 48 h, read-out: IZ; summary of the method: as §1
Micrococcus luteus [11] = assay: Antimicrobial activity against Micrococcus luteus UFPEDA 06 after 20 hrs by twofold serial dilution technique; conditions: UFPEDA 06, 20 h; summary of the method: as §2
NCI-H292 [12] = assay: Cytotoxicity against human NCI-H292 cells at 10 ug/mL after 72 hrs by MTT assay; conditions: NCI-H292, 72 h, read-out: GI; summary of the method: as §3
[13] = tested on: Mycolicibacterium smegmatis; assay: Antimicrobial activity against Mycobacterium smegmatis UFPEDA 71 at 300 ug/disk after 24 hrs by disk diffusion method; conditions: UFPEDA 71, 24 h, read-out: IZ; summary of the method: as §1
NCI-H292 [14] = assay: Cytotoxicity against human NCI-H292 cells at 1.25 ug/mL after 72 hrs by MTT assay; conditions: NCI-H292, 72 h, read-out: GI; summary of the method: as §3
Escherichia coli = assay: Antimicrobial activity against Escherichia coli UFPEDA 224 at 300 ug/disk after 24 hrs by disk diffusion method; conditions: UFPEDA 224, 24 h, read-out: IZ; summary of the method: as §1
Enterococcus faecalis [15] = assay: Antimicrobial activity against multidrug-resistant Enterococcus faecalis H.C. 21752 isolate after 20 hrs by twofold serial dilution technique; conditions: H.C. 21752, 20 h; summary of the method: as §4
Serratia marcescens = assay: Antimicrobial activity against Serratia marcescens UFPEDA 398 at 300 ug/disk after 24 hrs by disk diffusion method; conditions: UFPEDA 398, 24 h, read-out: IZ; summary of the method: as §1
Staphylococcus [16] = assay: Antimicrobial activity against coagulase-negative Staphylococcus H.A.M. 278 isolate after 20 hrs by twofold serial dilution technique; conditions: H.A.M. 278, 20 h; summary of the method: as §2
Staphylococcus aureus [17] = assay: Antimicrobial activity against multidrug-resistant Staphylococcus aureus H.C. 21036 isolate after 20 hrs by twofold serial dilution technique; conditions: H.C. 21036, 20 h; summary of the method: as §4
Staphylococcus aureus [18] = assay: Antimicrobial activity against Staphylococcus aureus UFPEDA 01 after 20 hrs by twofold serial dilution technique; conditions: UFPEDA 01, 20 h; summary of the method: as §4
Staphylococcus aureus [19] = assay: Antimicrobial activity against multidrug-resistant Staphylococcus aureus H.C. 20905 isolate after 20 hrs by twofold serial dilution technique; conditions: H.C. 20905, 20 h; summary of the method: as §4
Enterococcus faecalis [20] = assay: Antimicrobial activity against multidrug-resistant Enterococcus faecalis H.C. 24962 isolate after 20 hrs by twofold serial dilution technique; conditions: H.C. 24962, 20 h; summary of the method: as §4
Enterococcus faecalis [21] = assay: Antimicrobial activity against Enterococcus faecalis UFPEDA 138 after 20 hrs by twofold serial dilution technique; conditions: UFPEDA 138, 20 h; summary of the method: as §2
Micrococcus luteus [22] = assay: Antimicrobial activity against Micrococcus luteus UFPEDA 06 at 300 ug/disk after 24 hrs by disk diffusion method; conditions: UFPEDA 06, 24 h, read-out: IZ; summary of the method: as §1
[23] = tested on: Mycolicibacterium smegmatis; assay: Antimicrobial activity against Mycobacterium smegmatis UFPEDA 71 after 20 hrs by twofold serial dilution technique; conditions: UFPEDA 71, 20 h; summary of the method: as §2
Pseudomonas aeruginosa = assay: Antimicrobial activity against Pseudomonas aeruginosa UFPEDA 39 at 300 ug/disk after 24 hrs by disk diffusion method; conditions: UFPEDA 39, 24 h, read-out: IZ; summary of the method: as §1
HEp-2 [24] = assay: Cytotoxicity against human Hep2 cells at 5 ug/mL after 72 hrs by MTT assay; conditions: HEp-2, 72 h, read-out: GI; summary of the method: as §3
Staphylococcus aureus [25] = assay: Antimicrobial activity against multidrug-resistant Staphylococcus aureus H.C. 20489 isolate after 20 hrs by twofold serial dilution technique; conditions: H.C. 20489, 20 h; summary of the method: as §4
Bacillus subtilis [26] = assay: Antimicrobial activity against Bacillus subtilis UFPEDA 16 at 300 ug/disk after 24 hrs by disk diffusion method; conditions: UFPEDA 16, 24 h, read-out: IZ; summary of the method: as §1
Enterococcus faecalis [27] = assay: Antimicrobial activity against multidrug-resistant Enterococcus faecalis H.C. 21944 isolate after 20 hrs by twofold serial dilution technique; conditions: H.C. 21944, 20 h; summary of the method: as §4
HEp-2 [28] = assay: Cytotoxicity against human Hep2 cells at 10 ug/mL after 72 hrs by MTT assay; conditions: HEp-2, 72 h, read-out: GI; summary of the method: as §3
NCI-H292 [29] = assay: Cytotoxicity against human NCI-H292 cells at 5 ug/mL after 72 hrs by MTT assay; conditions: NCI-H292, 72 h, read-out: GI; summary of the method: as §3
Staphylococcus aureus [30] = assay: Antimicrobial activity against multidrug-resistant Staphylococcus aureus H.C. 20794 isolate after 20 hrs by twofold serial dilution technique; conditions: H.C. 20794, 20 h; summary of the method: as §4
Candida albicans [31] = assay: Antimicrobial activity against Candida albicans UFPEDA 1007 after 48 hrs by twofold serial dilution technique; conditions: UFPEDA 1007, 48 h; summary of the method: as §2
Staphylococcus aureus [32] = assay: Antimicrobial activity against Staphylococcus aureus UFPEDA 01 at 300 ug/disk after 24 hrs by disk diffusion method; conditions: UFPEDA 01, 24 h, read-out: IZ; summary of the method: as §1

Compound	zone of inhibition at 300 µg/disc (Enterococcus faecalis [1]) [mm]	MIC (Bacillus subtilis [2]) [µg/mL]	MIC (Staphylococcus aureus [4]) [µg/mL]	MIC (Enterococcus faecalis [5]) [µg/mL]	MIC (Staphylococcus aureus [8]) [µg/mL]	MIC (Staphylococcus [9]) [µg/mL]	zone of inhibition at 300 µg/disc (Candida albicans [10]) [mm]	MIC (Micrococcus luteus [11]) [µg/mL]	zone of inhibition at 300 µg/disc [13] [mm]	zone of inhibition at 300 µg/disc (Escherichia coli) [mm]	MIC (Enterococcus faecalis [15]) [µg/mL]	zone of inhibition at 300 µg/disc (Serratia marcescens) [mm]	MIC (Staphylococcus [16]) [µg/mL]	MIC (Staphylococcus aureus [17]) [µg/mL]	MIC (Staphylococcus aureus [18]) [µg/mL]	MIC (Staphylococcus aureus [19]) [µg/mL]	MIC (Enterococcus faecalis [20]) [µg/mL]	MIC (Enterococcus faecalis [21]) [µg/mL]	zone of inhibition at 300 µg/disc (Micrococcus luteus [22]) [mm]	MIC [23] [µg/mL]	further results
O=C1NC(=S)/C(=C/c2ccccc2F)S1	20	32 (≈ 134 µM)	4 (≈ 16.7 µM)	32 (≈ 134 µM)	8 (≈ 33.4 µM)	16 (≈ 66.9 µM)	16	32 (≈ 134 µM)	20	< 7	32 (≈ 134 µM)	< 7	32 (≈ 134 µM)	2 (≈ 8.36 µM)	8 (≈ 33.4 µM)	8 (≈ 33.4 µM)	32 (≈ 134 µM)	32 (≈ 134 µM)	25	32 (≈ 134 µM)	inhibition of growth at 2.5 µg/mL (NCI-H292 [3]): 7.78%; inhibition of growth at 1.25 µg/mL (HEp-2 [6]): -8.34%; inhibition of growth at 2.5 µg/mL (HEp-2 [7]): 1.66%; inhibition of growth at 10 µg/mL (NCI-H292 [12]): 40.4%; inhibition of growth at 1.25 µg/mL (NCI-H292 [14]): 4.29%; zone of inhibition at 300 µg/disc (Pseudomonas aeruginosa): < 7 mm; inhibition of growth at 5 µg/mL (HEp-2 [24]): 8.86%; MIC (Staphylococcus aureus [25]): 4 µg/mL (≈ 16.7 µM); zone of inhibition at 300 µg/disc (Bacillus subtilis [26]): 23 mm; MIC (Enterococcus faecalis [27]): 32 µg/mL (≈ 134 µM); inhibition of growth at 10 µg/mL (HEp-2 [28]): 11.2%; inhibition of growth at 5 µg/mL (NCI-H292 [29]): 25.2%; MIC (Staphylococcus aureus [30]): 8 µg/mL (≈ 33.4 µM); MIC (Candida albicans [31]): 32 µg/mL (≈ 134 µM); zone of inhibition at 300 µg/disc (Staphylococcus aureus [32]): 24 mm
CC1=C(C(=O)O)N2C(=O)[C@@H](NC(=O)[C@H](N)c3ccccc3)[C@H]2SC1 [CEPHALEXIN ANHYDROUS]		≤ 1	8 (≈ 23 µM)	64 (≈ 184 µM)	2 (≈ 5.76 µM)	128 (≈ 368 µM)		≤ 1			64 (≈ 184 µM)		128 (≈ 368 µM)	> 128	≤ 1	> 128	64 (≈ 184 µM)	64 (≈ 184 µM)		> 128	MIC (Staphylococcus aureus [25]): 2 µg/mL (≈ 5.76 µM); MIC (Enterococcus faecalis [27]): 64 µg/mL (≈ 184 µM); MIC (Staphylococcus aureus [30]): 4 µg/mL (≈ 11.5 µM)
O=C1CSC(=O)N1 [THIAZOLIDINEDIONE]	< 7						< 7		< 7	< 7		< 7							< 7		zone of inhibition at 300 µg/disc (Pseudomonas aeruginosa): < 7 mm; zone of inhibition at 300 µg/disc (Bacillus subtilis [26]): < 7 mm; zone of inhibition at 300 µg/disc (Staphylococcus aureus [32]): < 7 mm

Source: ChEMBL document CHEMBL1158358, “Synthesis, antimicrobial and cytotoxic activities of some 5-arylidene-4-thioxo-thiazolidine-2-ones” (Eur J Med Chem, 2009)
